From publication PMC11636628 (Journal of receptor and signal transduction research, 2024)

What was measured:
human CB2 = human CB2 (Homo sapiens, UniProt P34972); assay: thallium flux, HEK/GIRK cells; type: cell-based
Procedure, shortened: (§1)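 HEK/GIRK cells were made to stably express the receptor by ViaFect transfection with a pIRESpuro3 construct and selected with 1 μg/mL puromycin. Cells (15,000/well) were seeded overnight at 37 °C. They were loaded with 1.2 μM Thallos-AM in HBSS/20 mM HEPES pH 7.3 for 1 h at RT. Compound or DMSO was added, then 12 mM Tl2SO4 stimulus buffer with agonist 140 s later. The 145–155 s slope was vehicle-subtracted, normalized to maximal JWH133 signal and fit with a four-parameter logistic. Triplicate, three to five experiments.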

rat CB2 [1] = target: T1, rat CB2 (Rattus norvegicus, UniProt Q9QZN9); assay: thallium flux, HEK/GIRK cells; type: cell-based
T1 sequence (Q9QZN9 1-360): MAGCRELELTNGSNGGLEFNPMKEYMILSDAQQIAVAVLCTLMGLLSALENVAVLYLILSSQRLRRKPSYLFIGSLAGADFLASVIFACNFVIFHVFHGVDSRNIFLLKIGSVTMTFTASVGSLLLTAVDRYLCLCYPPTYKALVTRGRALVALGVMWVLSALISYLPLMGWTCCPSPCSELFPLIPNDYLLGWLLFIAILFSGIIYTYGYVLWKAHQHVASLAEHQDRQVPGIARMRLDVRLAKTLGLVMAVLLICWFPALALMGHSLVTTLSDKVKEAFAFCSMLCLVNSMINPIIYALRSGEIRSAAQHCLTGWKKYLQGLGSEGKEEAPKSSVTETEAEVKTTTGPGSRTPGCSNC
Procedure, shortened: as §1

human CB1 = human CB1 (Homo sapiens, UniProt P21554); assay: thallium flux, HEK/GIRK cells; type: cell-based
Chain of human CB1 (P21554 whole entry): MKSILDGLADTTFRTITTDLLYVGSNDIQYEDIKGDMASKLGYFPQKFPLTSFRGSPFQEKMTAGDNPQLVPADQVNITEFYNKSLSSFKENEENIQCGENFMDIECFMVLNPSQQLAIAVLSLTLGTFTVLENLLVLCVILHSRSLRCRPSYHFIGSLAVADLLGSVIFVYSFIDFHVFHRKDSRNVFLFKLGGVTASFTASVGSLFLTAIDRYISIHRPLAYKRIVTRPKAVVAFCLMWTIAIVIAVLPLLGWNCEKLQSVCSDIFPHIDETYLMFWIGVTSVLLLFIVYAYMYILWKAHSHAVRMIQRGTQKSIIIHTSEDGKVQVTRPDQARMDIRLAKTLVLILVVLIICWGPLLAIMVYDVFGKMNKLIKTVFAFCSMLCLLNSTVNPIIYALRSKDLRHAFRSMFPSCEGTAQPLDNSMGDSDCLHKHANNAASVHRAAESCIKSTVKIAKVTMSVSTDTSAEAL

rat CB1 [2] = target: T2, rat CB1 (Rattus norvegicus, UniProt P20272); assay: thallium flux, HEK/GIRK cells; type: cell-based
T2 sequence (P20272 whole entry): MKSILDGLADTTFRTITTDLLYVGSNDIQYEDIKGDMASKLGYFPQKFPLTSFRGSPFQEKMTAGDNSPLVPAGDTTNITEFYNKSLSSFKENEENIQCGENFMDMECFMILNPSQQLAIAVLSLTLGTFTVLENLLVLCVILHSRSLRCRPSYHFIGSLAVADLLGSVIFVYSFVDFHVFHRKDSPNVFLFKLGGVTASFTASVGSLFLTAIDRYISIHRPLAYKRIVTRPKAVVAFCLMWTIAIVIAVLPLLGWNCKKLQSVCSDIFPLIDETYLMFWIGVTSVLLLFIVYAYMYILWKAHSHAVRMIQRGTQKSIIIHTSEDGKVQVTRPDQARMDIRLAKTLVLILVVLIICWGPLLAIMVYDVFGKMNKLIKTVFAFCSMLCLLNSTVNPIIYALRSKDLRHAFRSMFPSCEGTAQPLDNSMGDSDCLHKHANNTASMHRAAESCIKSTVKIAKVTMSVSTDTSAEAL

rat CB2 [3] = target: T1, rat CB2; assay: [3H]CP55940 competition, HEK/GIRK membranes; type: binding
rat CB1 [4] = target: T2, rat CB1; assay: PI hydrolysis, [3H]inositol phosphate chromatography, HEK/Gqi9 cells; type: cell-based
Procedure, shortened: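 HEK293 cells stably expressing Gqi9 were transfected with a pIRESpuro3 receptor construct and puromycin-selected. They were seeded at 1.5 X 10^5 cells/well and assayed after 48 h. Cells were labelled overnight with 0.4 μCi myo-[3H]inositol in inositol-free DMEM with 5% dialyzed FBS. Agonists were added at 5x in 50 mM LiCl/250 mM HEPES pH 7.25 for 30 min at 37 °C. Reactions were stopped with boiling EDTA pH 8.0, and [3H]inositol phosphates were resolved on Dowex AG1-X8 and scintillation counted.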

rat CB2 [5] = target: T1, rat CB2; assay: thallium flux, HEK/GIRK cells, compound alone; type: cell-based

Chain of human CB2 (P34972 whole entry): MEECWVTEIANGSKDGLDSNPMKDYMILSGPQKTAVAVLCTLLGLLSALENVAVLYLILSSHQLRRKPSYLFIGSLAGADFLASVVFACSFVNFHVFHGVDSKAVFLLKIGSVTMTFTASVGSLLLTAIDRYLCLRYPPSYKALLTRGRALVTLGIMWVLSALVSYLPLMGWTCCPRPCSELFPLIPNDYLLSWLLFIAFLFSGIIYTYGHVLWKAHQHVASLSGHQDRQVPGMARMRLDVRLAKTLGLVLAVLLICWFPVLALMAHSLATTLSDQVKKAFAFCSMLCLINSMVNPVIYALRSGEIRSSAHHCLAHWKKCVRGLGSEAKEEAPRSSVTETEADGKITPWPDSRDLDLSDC

SMILES | EC50 (human CB2) [nM] | EC50 (rat CB2 [1]) [nM] | EC50 (human CB1) [nM] | also measured
CCCCC/C=C\C/C=C\C/C=C\C/C=C\CCCC(=O)OC(CO)CO [2-AG] | 145 | 49 | – | –
CCCCC/C=C\C/C=C\C/C=C\C/C=C\CCCC(=O)NCCCl [ACEA, N-(2-Chloroethyl)-5Z,8Z,11Z,14Z-eicosatetraenamide] | 1700 | 251 | 60.3 | EC50 (rat CB1 [2]): 20 nM
COc1ccc(C(=O)c2c(C)n(CCN3CCOCC3)c3cc(I)ccc23)cc1 [AM630] | – | – | – | IC50 (rat CB2 [3]): 72.4 nM
Cc1c(Br)cn(Cc2ccc(F)cc2)c(=O)c1NC(=O)C1CCCCCC1 [EC21a] | – | – | – | EC50 (rat CB1 [4]): 1700 nM; EC50 (rat CB2 [5]): 100 nM
CCCC(C)(C)c1ccc2c(c1)OC(C)(C)[C@@H]1CC=C(C)C[C@@H]21 [JWH133] | 275 | 537 | 1230 | –
